# Results published in ChEMBL document CHEMBL1125427, “Synthesis of 3-(2-pyridylethyl)benzoxazolinone derivatives: potent analgesic and antiinflammatory compounds inhibiting prostaglandin E2” (1992).
# How the values were obtained:
# Type in all cases: functional
# Mus musculus [1] = species: Mus musculus; experiment: Analgesic activity in mice; set-up: concentration or dose not given beside the values
# Method in brief: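 Female albino mice (22 ± 2 g, local breed), groups of eight, dosed orally at 100 mg/kg as a suspension in 5% gum arabic syrup. After 1 h, 3% acetic acid was given ip at 300 mg/kg. Stretches were counted over 10 min, starting 5 min after injection. Percent activity = |n − n'|/n × 100 against syrup-only controls (n = 6).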
# Mus musculus [2] = experiment: The compound was evaluated for inhibition of edema induced by bradykinin at 100 ug/mL
# Method in brief: (§1)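 Mice, six per group, dosed orally at 100 mg/kg. After 60 min, 0.01 mL of phlogistic agent (arachidonic acid or bradykinin) was injected subcutaneously into the right hind paw plantar surface. Edema was measured by dial thickness gauge and the effect expressed as percent inhibition.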
# Mus musculus [3] = experiment: Intestinal ulcerogenic activity at a dose of 100 mg/kg
# Method in brief: (§2)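 Fed animals were gavaged with compound on 3 consecutive days and killed 24 h after the last dose. Intestines were examined for ulcers. Read-out: ulcer incidence per group of 8 and lesion length (mm/mouse ± SE).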
# Mus musculus [4] = experiment: The compound was evaluated for inhibition of edema induced by histamine at 10 mg/mL
# Method in brief: (§3)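 Female albino mice (22 ± 2 g, local breed), six per group, housed in eights with free food and water, acclimatised at least 2 days. Compound given orally at 100 mg/kg; 60 min later 0.01 mL of the phlogistic agent (histamine or serotonin) injected subcutaneously into the right hind paw plantar surface. Paw edema measured with a dial thickness gauge; effect expressed as percent inhibition.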
# Mus musculus [5] = experiment: Gastric ulcerogenic activity at a dose of 300 mg/kg: 8 mice were considered for the test
# Method in brief: (§4)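 Mice fasted 24 h with water available. Compound in methyl cellulose vehicle given by oral gavage at 0.5 mL/100 g body weight. Animals were killed after 4 h and stomachs examined for lesions under a dissecting microscope. Read-out: ulcer incidence per group of 8 and lesion length (mm/mouse ± SE).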
# Mus musculus [6] = experiment: Gastric ulcerogenic activity at a dose of 100 mg/kg; method in brief: as §4
# Mus musculus [7] = experiment: The compound was evaluated for inhibition of edema induced by PGE at […]
# Method in brief: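 Mice, six per group, dosed orally at 100 mg/kg. After 60 min, PGE2 (20 μg/0.01 mL) was injected subcutaneously into the right hind paw plantar surface. Edema was measured with a dial thickness gauge and the effect expressed as percent inhibition.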
# Mus musculus [8] = experiment: Gastric ulcerogenic activity at a dose of 60 mg/kg; method in brief: as §4
# Mus musculus [9] = experiment: Intestinal ulcerogenic activity at a dose of 300 mg/kg: 8 mice were considered for the test; method in brief: as §2
# Mus musculus [10] = experiment: The compound was evaluated for inhibition of edema induced by serotonin at 250 ug/mL; method in brief: as §3
# Mus musculus [11] = experiment: Antiinflammatory activity against CPE in mice following peroral administration of 60 mg/kg; details: route oral
# Method in brief: (§5)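 Female albino mice (22 ± 2 g), six per group, dosed orally. After 60 min, 0.01 mL of 2% carrageenan was injected subcutaneously into the right hind paw plantar surface. Edema was read with a dial thickness gauge 3 h later. ED50 was given in mg/kg po with 95% confidence limits.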
# Mus musculus [12] = experiment: Intestinal ulcerogenic activity at a dose of 60 mg/kg:group of 8 mouse considered for the test; method in brief: as §2
# Mus musculus [13] = experiment: Gastric ulcerogenic activity at a dose of 300 mg/kg; method in brief: as §4
# Mus musculus [14] = experiment: Intestinal ulcerogenic activity at a dose of 100 mg/kg: 8 mice were considered for the test; method in brief: as §2
# Mus musculus [15] = experiment: The compound was evaluated for inhibition of edema induced by arachidonic acid at 1 mg/mL; method in brief: as §1
# Mus musculus [16] = experiment: Inhibitory activity against carrageenan induced paw edema in mice; set-up: concentration or dose not given beside the values
# Mus musculus [17] = experiment: Intestinal ulcerogenic activity at a dose of 300 mg/kg; method in brief: as §2
# Mus musculus [18] = experiment: Gastric ulcerogenic activity at a dose of 60 mg/kg: 8 mice were considered for the test; method in brief: as §4
# Mus musculus [19] = experiment: Gastric ulcerogenic activity at a dose of 100 mg/kg: 8 mice were considered for the test; method in brief: as §4
# Mus musculus [20] = experiment: Intestinal ulcerogenic activity at a dose of 60 mg/kg; method in brief: as §2
# Mus musculus [21] = experiment: Intestinal ulcerogenic activity at a dose of 60 mg/kg: 8 mice were considered for the test; method in brief: as §2
# Mus musculus [22] = experiment: Intestinal ulcerogenic activity at a dose of 300 mg/kg: group of 8 mice were considered for the test; method in brief: as §2
# Mus musculus [23] = experiment: Gastric ulcerogenic activity at a dose of 30 mg/kg:group of 8 mouse considered for the test; method in brief: as §4
# Mus musculus [24] = experiment: Antiinflammatory activity against CPE in mice following peroral administration of 30 mg/kg; details: route oral; method in brief: as §5
# Mus musculus [25] = experiment: Intestinal ulcerogenic activity at a dose of 30 mg/kg; method in brief: as §2
# Mus musculus [26] = experiment: Gastric ulcerogenic activity at a dose of 30 mg/kg; method in brief: as §4
# Mus musculus [27] = experiment: Gastric ulcerogenic activity at a dose of 300 mg/kg:group of 8 mouse considered for the test; method in brief: as §4
# Mus musculus [28] = experiment: Intestinal ulcerogenic activity at a dose of 30 mg/kg: group of 8 mice were considered for the test; method in brief: as §2
# Mus musculus [29] = experiment: Intestinal ulcerogenic activity at a dose of 100 mg/kg: group of 8 mice were considered for the test; method in brief: as §2
# Mus musculus [30] = experiment: Gastric ulcerogenic activity at a dose of 100 mg/kg:group of 8 mouse considered for the test; method in brief: as §4
# Mus musculus [31] = experiment: The compound was evaluated for inhibition of edema induced by serotonin at 250 micro g/mL; method in brief: as §3
# Mus musculus [32] = experiment: Gastric ulcerogenic activity at a dose of 10 mg/kg; method in brief: as §4
# Mus musculus [33] = experiment: The compound was evaluated for inhibition of edema induced by bradykinin at 100 micro g/mL; method in brief: as §1
# Mus musculus [34] = experiment: Inhibitory activity against carrageenan induced mouse paw edema in mice.
# Mus musculus [35] = experiment: Antiinflammatory activity against CPE in mice following peroral administration of 10 mg/kg; details: route oral; method in brief: as §5
# Mus musculus [36] = experiment: Intestinal ulcerogenic activity at a dose of 10 mg/kg; method in brief: as §2
# Mus musculus [37] = experiment: Intestinal ulcerogenic activity at a dose of 10 mg/kg; 8 mice were considered for the test; method in brief: as §2
# Mus musculus [38] = experiment: Gastric ulcerogenic activity at a dose of 10 mg/kg: 8 mice were considered for the test; method in brief: as §4
smiles,measurement,setting,value
O=c1oc2ccc(Cl)cc2n1CCc1ccccn1,Analgesic activity,Mus musculus [1],96.96%
same,Inhibition,Mus musculus [2],7%
same,Lesion length,Mus musculus [3],0 mm mice-1
same,Inhibition,Mus musculus [4],9%
same,Ulcer incidence,Mus musculus [5],4 number/group
same,Lesion length,Mus musculus [6],0.2 mm mice-1
same,Inhibition,Mus musculus [7],64.8%
same,Lesion length,Mus musculus [8],0 mm mice-1
same,Ulcer incidence,Mus musculus [9],1 number/group
same,Inhibition,Mus musculus [10],10.5%
same,ED50,Mus musculus [11],63 mg/kg
same,Ulcer incidence,Mus musculus [12],0 number/group
same,Lesion length,Mus musculus [13],0.9 mm mice-1
same,Ulcer incidence,Mus musculus [14],0 number/group
same,Inhibition,Mus musculus [15],42%
same,Inhibition,Mus musculus [16],62.3%
same,Lesion length,Mus musculus [17],0.1 mm mice-1
same,Ulcer incidence,Mus musculus [18],0 number/group
same,Ulcer incidence,Mus musculus [19],1 number/group
same,Lesion length,Mus musculus [20],0 mm mice-1
O=c1oc2ccccc2n1CCc1ccncc1,Analgesic activity,Mus musculus [1],96.06%
same,Inhibition,Mus musculus [2],6.4%
same,Lesion length,Mus musculus [3],0 mm mice-1
same,Inhibition,Mus musculus [4],7.6%
same,Ulcer incidence,Mus musculus [5],5 number/group
same,Lesion length,Mus musculus [6],0 mm mice-1
same,Inhibition,Mus musculus [7],62.2%
same,Lesion length,Mus musculus [8],0 mm mice-1
same,Ulcer incidence,Mus musculus [9],2 number/group
same,Inhibition,Mus musculus [10],9.4%
same,ED50,Mus musculus [11],57 mg/kg
same,Ulcer incidence,Mus musculus [21],0 number/group
same,Lesion length,Mus musculus [13],0.9 mm mice-1
same,Ulcer incidence,Mus musculus [14],0 number/group
same,Inhibition,Mus musculus [15],38.9%
same,Inhibition,Mus musculus [16],59.1%
same,Lesion length,Mus musculus [17],0.1 mm mice-1
same,Ulcer incidence,Mus musculus [18],0 number/group
same,Ulcer incidence,Mus musculus [19],0 number/group
same,Lesion length,Mus musculus [20],0 mm mice-1
COc1ccc(C(=O)c2ccc3c(c2)oc(=O)n3CCc2ccccn2)cc1,Analgesic activity,Mus musculus [1],80.34%
same,Inhibition,Mus musculus [2],13%
same,Inhibition,Mus musculus [4],5.4%
same,Inhibition,Mus musculus [10],9.9%
same,Inhibition,Mus musculus [15],40%
same,Inhibition,Mus musculus [16],30.8%
O=C(c1ccc2c(c1)oc(=O)n2CCc1ccccn1)c1ccccc1Cl,Ulcer incidence,Mus musculus [22],0 number/group
same,Ulcer incidence,Mus musculus [23],0 number/group
same,ED50,Mus musculus [24],25.5 mg/kg
same,Lesion length,Mus musculus [25],0 mm mice-1
same,Analgesic activity,Mus musculus [1],91.74%
same,Inhibition,Mus musculus [2],6.4%
same,Lesion length,Mus musculus [3],0 mm mice-1
same,Lesion length,Mus musculus [26],0 mm mice-1
same,Inhibition,Mus musculus [4],5%
same,Lesion length,Mus musculus [6],0 mm mice-1
same,Inhibition,Mus musculus [7],53%
same,Ulcer incidence,Mus musculus [27],2 number/group
same,Inhibition,Mus musculus [10],18.2%
same,Lesion length,Mus musculus [13],0.4 mm mice-1
same,Inhibition,Mus musculus [15],46%
same,Inhibition,Mus musculus [16],37.1%
same,Lesion length,Mus musculus [17],0.2 mm mice-1
same,Ulcer incidence,Mus musculus [28],0 number/group
same,Ulcer incidence,Mus musculus [29],0 number/group
same,Ulcer incidence,Mus musculus [30],0 number/group
O=c1oc2ccccc2n1CCc1ccccn1,Analgesic activity,Mus musculus [1],92.17%
same,Inhibition,Mus musculus [2],6%
same,Lesion length,Mus musculus [3],0 mm mice-1
same,Inhibition,Mus musculus [4],5.5%
same,Ulcer incidence,Mus musculus [5],4 number/group
same,Inhibition,Mus musculus [7],56.2%
same,Lesion length,Mus musculus [8],0 mm mice-1
same,Ulcer incidence,Mus musculus [9],0 number/group
same,Inhibition,Mus musculus [10],10.2%
same,ED50,Mus musculus [11],55 mg/kg
same,Ulcer incidence,Mus musculus [21],0 number/group
same,Lesion length,Mus musculus [13],0.7 mm mice-1
same,Ulcer incidence,Mus musculus [14],0 number/group
same,Inhibition,Mus musculus [15],41.3%
same,Inhibition,Mus musculus [16],55.2%
same,Lesion length,Mus musculus [17],0.07 mm mice-1
same,Ulcer incidence,Mus musculus [18],0 number/group
same,Ulcer incidence,Mus musculus [19],1 number/group
same,Lesion length,Mus musculus [20],0 mm mice-1
CC(=O)c1ccc2c(c1)oc(=O)n2CCc1ccncc1,Analgesic activity,Mus musculus [1],38.46%
same,Inhibition,Mus musculus [16],10.3%
CC(=O)c1ccc2c(c1)oc(=O)n2CCc1ccccn1,Analgesic activity,Mus musculus [1],48.74%
same,Inhibition,Mus musculus [16],5.6%
O=C(c1ccccc1Cl)c1cc2oc(=O)n(CCc3ccccn3)c2cc1Cl,Analgesic activity,Mus musculus [1],72.67%
same,Inhibition,Mus musculus [2],7.6%
same,Inhibition,Mus musculus [4],10%
same,Inhibition,Mus musculus [10],9%
same,Inhibition,Mus musculus [15],37%
same,Inhibition,Mus musculus [16],19.7%
O=C(c1ccccc1)c1ccc2c(c1)oc(=O)n2CCc1ccccn1,Analgesic activity,Mus musculus [1],79.49%
same,Inhibition,Mus musculus [2],11%
same,Inhibition,Mus musculus [4],6%
same,Inhibition,Mus musculus [10],9.8%
same,Inhibition,Mus musculus [15],32%
same,Inhibition,Mus musculus [16],37.1%
O=C(c1ccc2c(c1)oc(=O)n2CCc1ccncc1)c1ccccc1Cl,Analgesic activity,Mus musculus [1],84.35%
same,Inhibition,Mus musculus [2],7%
same,Inhibition,Mus musculus [4],7.4%
same,Inhibition,Mus musculus [10],10%
same,Inhibition,Mus musculus [15],39%
same,Inhibition,Mus musculus [16],38.6%
O=C(c1ccccc1)c1ccc2c(c1)oc(=O)n2CCc1ccncc1,Analgesic activity,Mus musculus [1],85.47%
same,Inhibition,Mus musculus [2],10%
same,Inhibition,Mus musculus [4],8.5%
same,Inhibition,Mus musculus [10],14.1%
same,Inhibition,Mus musculus [15],36.5%
same,Inhibition,Mus musculus [16],46.5%
COc1ccc(C(=O)c2ccc3c(c2)oc(=O)n3CCc2ccncc2)cc1,Analgesic activity,Mus musculus [1],75.21%
same,Inhibition,Mus musculus [2],10%
same,Inhibition,Mus musculus [4],8%
same,Inhibition,Mus musculus [10],15%
same,Inhibition,Mus musculus [15],32%
same,Inhibition,Mus musculus [16],25.9%
COc1ccc2c(c1)c(CC(=O)O)c(C)n2C(=O)c1ccc(Cl)cc1 [INDOMETHACIN],Inhibition,Mus musculus [4],14.7%
same,Inhibition,Mus musculus [31],10.3%
same,Lesion length,Mus musculus [32],0.6 mm mice-1
same,Inhibition,Mus musculus [33],13.4%
same,Inhibition,Mus musculus [34],21.1%
same,ED50,Mus musculus [35],7.5 mg/kg
same,Lesion length,Mus musculus [36],0.4 mm mice-1
same,Inhibition,Mus musculus [15],37%
same,Ulcer incidence,Mus musculus [37],8 number/group
same,Ulcer incidence,Mus musculus [38],7 number/group
